Published values from different studies.
Lines come from different studies, so protocols differ.

Compound	method	matrix	time	pH	temperature	setting	solubility
Cc1ccc(N(c2ccc(NC(=O)CN(C)c3ccccc3N3CCCC3=O)cc2)C(C)C)cc1		PBS		pH 7.4			< 2.5 µM
CNS(=O)(=O)c1ccc(Nc2ncc(C(F)(F)F)c([C@H]3CC[C@](C)(O)CC3)n2)c(C)c1		FaSSIF	2 h				14 µM
Cn1cc(-c2ccc3c(Cl)cn(CC(=O)Nc4ccccc4Cl)c3c2)cn1		PBS		pH 7.4			< 2.7 µM
CCOC(=O)C1=C(CN2CCOCC2)NC(c2nccs2)=NC1c1ccc(F)cc1Br (centres unmarked)	HPLC	aqueous buffer		pH 7			< 1 µg/mL
CNS(=O)(=O)c1ccc(Nc2ncc(C(F)(F)F)c(N3CCC[C@](C)(O)C3)n2)c(C)c1		FaSSIF	2 h				194 µM
Cc1ccc(N(C)c2ccc(NC(=O)CN(C)c3cccnc3N3CCCC3=O)cc2)cc1		PBS		pH 7.4			16 µM
CCCN1C(=O)COc2ccc(S(=O)(=O)Nc3cc(OC)ccc3OC)cc21		PBS	8 h	pH 7.4			100 µM
COc1ncccc1Cn1nc(-c2ccc(CO)o2)c2ccccc21		aqueous buffer	6 h	pH 7.4			> 33 µg/mL
CNS(=O)(=O)c1ccc(Nc2ncc(C(F)(F)F)c(N3CCC(C)(O)CC3)n2)c(C)c1		PBS	2 h	pH 7.4			2.7 µM
OCc1ccc(-c2nn(Cc3ccccc3)c3cnccc23)o1		aqueous buffer	6 h	pH 7.4			> 45 µg/mL
O=C(O)c1cc(-c2ccc(-n3ccnn3)cc2)cc(-n2cc(-c3ccc(C(F)(F)F)cc3)nn2)c1		aqueous buffer		pH 4			0.74 µg/mL
Cc1cc(-c2ccnc3[nH]cc(F)c23)cc(F)c1[C@@]1(O)[C@H](C)CN(C2CCS(=O)(=O)CC2)C[C@@H]1C		aqueous buffer					> 50 µg/mL
CN1CCN(c2cccc(-c3ccc4ncnc(Nc5ccc(Cl)c(Cl)c5)c4c3)c2)CC1		aqueous buffer		pH 7.4	25 °C		< 1.7 µM
CC(C)(C)OC(=O)N1CCC(Oc2ccc3c(=O)c4c(Cl)cc(F)cc4[nH]c3c2)CC1	absorbance	aqueous buffer	90 min	pH 7.4			< 3.12 µM
Clc1ccc(Nc2ncnc3ccc(-c4cccc(N5CCOCC5)c4)cc23)cc1		aqueous buffer		pH 7.4	25 °C		< 0.4 µM
CCCN(CCC)CCNc1ccc2c(=O)c3c([nH]c2c1)CCCC3	absorbance	aqueous buffer	90 min	pH 7.4			> 500 µM
OCc1ccc(-c2nn(Cc3ccccc3)c3cccnc23)o1		aqueous buffer	6 h	pH 7.4			> 45 µg/mL
Cn1cc(Nc2ncnc3ccc(-c4cccc(N5CCOCC5)c4)cc23)cn1		aqueous buffer		pH 7.4	25 °C		1.5 µM
O=C(O)Cc1ccccc1Nc1c(Cl)cccc1Cl		FeSSIF					303 µM
CCN(c1ccc(C)cc1)c1ccc(NC(=O)CN(C)c2ccccc2N2CCCC2=O)cn1		PBS		pH 7.4			3.4 µM
Cc1ccc(Nc2cnnc3ccc(-c4ccc(N5CCN(C)CC5)cc4)cc23)cn1		aqueous buffer		pH 7.4	25 °C		60 µM
CNS(=O)(=O)c1ccc(Nc2ncc3cc(Cl)c(=O)n(C4CCCC4)c3n2)c(C)c1		PBS	2 h	pH 7.4			0.3 µM

Compound	method	matrix	time	pH	temperature	setting	solubility
CC(C)(C(=O)O)[C@H](NC(=O)Cc1cccc(I)c1)c1ccc2oc(=O)[nH]c2c1		aqueous buffer		pH 6.8			> 700 µM
OCc1ccc(-c2nn(Cc3ccccn3)c3cccnc23)o1		aqueous buffer	6 h	pH 7.4			> 30 µg/mL
O=C([O-])CN1CCNCCN(CC(=O)[O-])CCNCC1.[Mn+2]		water					470000 µg/mL
c1ccc(Oc2ccc(Nc3c4c(nc5ccccc35)CCC4)cc2)cc1		simulated gastric fluid	30 min	pH 2		acidic	25 to 50 µg/mL
CCOC(=O)C1=C(CN2CCC[C@@H]2C(=O)Nc2ccc(B(O)O)cc2)NC(c2nccs2)=N[C@H]1c1ccc(F)cc1Br	HPLC	aqueous buffer		pH 7			2.57 µg/mL
Cc1ccc(N(C)c2ccc(NC(=O)CN(C)c3ccccc3N3CCCC3=O)cn2)cc1		PBS		pH 7.4			44 µM
Cc1nsc(-c2nnc3n2CCN(C(=O)c2ccc(F)cc2)[C@@H]3C)n1		aqueous buffer		pH 7.4			350 µg/mL
C[C@@H]1COCCN1c1cccc(-c2ccc3ncnc(Nc4ncco4)c3c2)c1		aqueous buffer		pH 7.4	25 °C		23 µM
COc1ccc(Oc2ccc3c(=O)c4c(F)cc(Cl)cc4[nH]c3c2)cc1	absorbance	aqueous buffer	90 min	pH 7.4			< 3.12 µM
Cc1ccc(C(C)(C)c2ccc(NC(=O)CN(C)c3ccccc3N3CCCC3=O)cc2)cc1		PBS		pH 7.4			2.5 µM
CN1CCN(c2ccc(-c3ccc4nncc(Nc5ccc(OC(F)(F)F)cc5)c4c3)cc2)CC1		aqueous buffer		pH 7.4	25 °C		2.5 µM
OCc1ccc(-c2nn(Cc3ccccc3)c3ccccc23)o1		aqueous buffer	6 h	pH 7.4			3 µg/mL
CCN(CC)CCOc1ccc2c(=O)c3c([nH]c2c1)CCCC3	absorbance	aqueous buffer	90 min	pH 7.4			> 500 µM
OCc1ccc(-c2nn(Cc3ccncc3)c3cccnc23)o1		aqueous buffer	6 h	pH 7.4			> 30 µg/mL
FC(F)(F)c1cc(Nc2ncnc3ccc(-c4cccc(N5CCOCC5)c4)cc23)ccc1Cl		aqueous buffer		pH 7.4	25 °C		< 0.7 µM
O=c1c2ccc(Oc3ccc(OC(F)(F)F)cc3)cc2[nH]c2cc(F)c(Cl)cc12	absorbance	aqueous buffer	90 min	pH 7.4			< 3.12 µM
c1coc(Nc2ncnc3ccc(-c4cncc(N5CCOCC5)n4)cc23)n1		aqueous buffer		pH 7.4	25 °C		19 µM
OCc1ccc(-c2nn(Cc3cccnc3)c3cccnc23)o1		aqueous buffer	6 h	pH 7.4			> 30 µg/mL
CN1CCN(c2cccc(-c3ccc4ncnc(Nc5ccc([N+](=O)[O-])c(C(F)(F)F)c5)c4c3)c2)CC1		aqueous buffer		pH 7.4	25 °C		2 µM
Cc1ccccc1CN1C(=O)C2=C(CCN(Cc3ccccc3)C2)N2CCN=C12	shake flask	aqueous buffer		pH 4			92100 µg/mL
CN1CCC(Nc2ncnc3ccc(-c4cccc(N5CCOCC5)c4)cc23)CC1		aqueous buffer		pH 7.4	25 °C		928 µM
O=C(Nc1ccc(OC(F)(F)F)cc1)N[C@H]1CC[C@H](Oc2ccc(C(=O)O)cc2)CC1		simulated gastric fluid	1 h	pH 1	37 °C	acidic	0.0008 µg/mL
